≈ marks a conversion by molar mass, not a printed value. Calls of active or inactive are those of the source. No cut-off for these calls is given here.
Assays:
[1] = Inhibition of Plasmodium falciparum FabZ using crotonoyl-CoA as substrate preincubated for 10 mins prior to substrate addition
[2] = Inhibition of Plasmodium falciparum FabG using acetoacetyl-CoA as substrate
[3] = Inhibition of Mycobacterium tuberculosis FabI using 2-dodecenoyl-CoA as substrate at pH 6.8
[4] = Cytotoxicity against human Huh7.5 cells after 24 hrs by Cell-titerGlo luminescence assay; type: cell-based; settings: Huh-7, 24 h
Procedure, shortened: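 HuH7.5 human hepatoma cells (30 000/well) in advanced DMEM complete medium were exposed to compounds for 24 h, or to 0.1% DMSO as reference. Viability was read by CellTiter-Glo luminescence.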

[5] = species on record: Danio rerio; test: Hepatotoxicity in zebrafish larva expressing fabp10a:DsRed2 assessed as change in liver size at 0.3 uM measured at 6 days postfertilization by fluorescence microscopic analysis; type: toxicity, organism-based; settings: in vivo, 144 h
Procedure, shortened: (§1)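 Transgenic fabp10a:DsRed2 zebrafish were raised at 28.5 °C on a 14 h light/10 h dark cycle. Larvae were sorted at 3 dpf for liver fluorescence and exposed to compounds at 10 per well, with 1% DMSO controls. General and heart toxicity were checked at 4 dpf, dosing went up to the maximum-tolerated concentration, and five liver phenotypes were scored at 6 dpf by fluorescence microscopy.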

[6] = species on record: Danio rerio; test: Toxicity in zebrafish larva measured at 4 days postfertilization; type: organism-based; settings: in vivo, 96 h
Procedure, shortened: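 Transgenic fabp10a:DsRed2 larvae raised at 28.5 °C (14 h light/10 h dark), sorted for liver fluorescence at 3 dpf and exposed to compounds, 10 larvae per well; general and heart toxicity checked at 4 dpf to set maximum-tolerated concentration.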

[7] = Inhibition of Plasmodium falciparum FabI using crotonoyl-CoA as substrate preincubated for 10 mins prior to substrate addition
[8] = system: Mycobacterium tuberculosis; test: Antimycobacterial activity against Mycobacterium tuberculosis ATCC 27294; type: functional
[9] = system: Escherichia coli; test: Antibacterial activity against Escherichia coli ATCC 8739; type: functional, organism-based; settings: ATCC 8739, ATCC 8739
Procedure, shortened: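 E. coli ATCC 8739 whole cells tested in triplicate by a previously reported method. Compounds were fully solubilized beforehand, with brief agitation or sonication used for DMSO solutions at high test concentrations (>120 μM).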

[10] = system: Plasmodium berghei; test: Antiplasmodial activity against liver stage of Plasmodium berghei ANKA expressing GFP infected in human Huh7.5 cells assessed as decrease in size at 10 uM after 48 hrs by immunofluorescence analysis; type: functional, organism-based; settings: Huh-7
Procedure, shortened: (§2)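 HuH7.5 cells (50 000/well, chambered slides) were infected with 33 000 freshly dissected P. berghei GFP sporozoites and incubated 48 h with compound or 0.1% DMSO. Cells were fixed in 10% neutral buffered formalin and stained with mouse anti-Plasmodium HSP70 (FITC) plus Hoechst. Parasite size was imaged by fluorescence microscopy with a 40× objective.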

[11] = system: Plasmodium berghei; test: Antiplasmodial activity against liver stage of Plasmodium berghei ANKA expressing GFP infected in human Huh7.5 cells assessed as decrease in size at 1 uM after 48 hrs by immunofluorescence analysis; type: functional, organism-based; settings: Huh-7; procedure, shortened: as §2
[12] = system: Plasmodium berghei; test: Antiplasmodial activity against liver stage of Plasmodium berghei ANKA expressing GFP infected in human Huh7.5 cells assessed as reduction in PB18S gene expression after 48 hrs by qRT-PCR analysis; type: functional, organism-based; settings: Huh-7, 48 h
Procedure, shortened: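 HuH7.5 cells infected with freshly dissected P. berghei GFP sporozoites (30 000 per 60 000 cells); 48 h culture with compounds (10 to 100 μM) at 37 °C, media changed every 24 h. Total RNA extracted, DNase treated; PB18S expression normalized to DMSO controls; IC50 estimated; atovaquone positive control.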

[13] = molecular target: T1, Enoyl-[acyl-carrier-protein] reductase [NADH] FabI (Escherichia coli K-12, UniProt P0AEK4); test: Inhibition of Escherichia coli FabI using 2-dodecenoyl-CoA as substrate at pH 8
T1 sequence (P0AEK4 whole entry): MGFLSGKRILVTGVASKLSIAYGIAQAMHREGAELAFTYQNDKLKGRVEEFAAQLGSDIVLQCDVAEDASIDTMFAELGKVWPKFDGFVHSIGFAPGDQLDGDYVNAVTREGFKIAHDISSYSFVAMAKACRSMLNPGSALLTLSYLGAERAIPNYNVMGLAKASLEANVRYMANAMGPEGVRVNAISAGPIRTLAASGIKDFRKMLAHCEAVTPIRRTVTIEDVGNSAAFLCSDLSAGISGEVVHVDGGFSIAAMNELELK

[14] = Inhibition of Staphylococcus aureus FabI using dodecenoyl ACP at pH 7.8
[15] = species on record: Danio rerio; test: Hepatotoxicity in zebrafish larva expressing fabp10a:DsRed2 assessed as reduction in liver size at 60.2 uM measured at 6 days postfertilization by fluorescence microscopic analysis; type: toxicity, organism-based; settings: in vivo, 144 h; procedure, shortened: as §1
[16] = system: Plasmodium falciparum; test: Antiplasmodial activity against blood stage of chloroquine and pyrimethamine-resistant Plasmodium falciparum K1 after 48 hrs by [3H]-hypoxanthine incorporation assay; type: functional, organism-based
Procedure, shortened: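 0.4% parasitemia in assay medium with 15 μM hypoxanthine; compounds incubated 48 h before 3H-hypoxanthine added; run in duplicate.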

[17] = system: KB; test: Cytotoxicity against human KB cells after 72 hrs by Alamar Blue assay; type: functional, cell-based
[18] = species on record: Danio rerio; test: Hepatotoxicity in zebrafish larva expressing fabp10a:DsRed2 assessed as change in liver size at 3.6 to 60.2 uM measured at 6 days postfertilization by fluorescence microscopic analysis relative to control; type: toxicity, organism-based; settings: in vivo, 144 h; procedure, shortened: as §1
[19] = system: Plasmodium berghei; test: microbe, parasite or virus in culture; settings: Huh-7
[20] = system: Plasmodium; test: Antiplasmodial activity against blood stage of Plasmodium; type: functional
Procedure, shortened: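 P. falciparum K1 (chloroquine/pyrimethamine-resistant) culture with 3H-hypoxanthine incorporation read-out, run in duplicate. Assay medium held 15 μM hypoxanthine, parasitemia 0.4%, and compounds were incubated 48 h before 3H-hypoxanthine was added.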

[21] = system: Plasmodium berghei; test: microbe, parasite or virus in culture; settings: ANKA, HepG2
[22] = system: Staphylococcus aureus; test: Antibacterial activity against Staphylococcus aureus ATCC 6538; type: functional
Procedure, shortened: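 S. aureus ATCC 6538 whole cells tested in triplicate by a previously reported method. Compounds were fully solubilized beforehand, with brief agitation or sonication for high test concentrations (>120 μM) in DMSO.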

[23] = species on record: Danio rerio; test: Hepatotoxicity in zebrafish larva expressing fabp10a:DsRed2 assessed as enlargement of liver at 15.5 uM measured at 6 days postfertilization by fluorescence microscopic analysis; type: toxicity, organism-based; settings: in vivo, 144 h; procedure, shortened: as §1

SMILES	IC50 [1] [µM]	IC50 [2] [µM]	IC50 [4] [µM]	MTD [6] [µM]	IC50 [7] [µM]	MIC [8] [µM]	IC50 [9] [µM]	Activity [10]	IC50 [12] [µM]	IC50 [13] [µM]	IC50 [14] [µM]	IC50 [16] [µM]	IC50 [17] [µM]	Activity [18]	also measured
CC(=O)C1=C(O)C=C2Oc3c(C(C)=O)c(O)c(C)c(O)c3[C@@]2(C)C1=O [(+)-USNIC ACID]	> 200	> 200	> 100	0.3	> 200	15.1 (≈ 5.2 µg/mL)	> 64	Active	2.3	47	190	–	–	–	IC50 [3]: 190 µM; Activity [5]: Non-toxic; Activity [11]: Active
COc1cc(C)c(C(=O)Oc2cc(C)c(C(=O)O)c(O)c2)c(O)c1 [EVERNIC ACID]	10.7	> 200	> 100	60.2	36.1	–	> 64	inactive	77.3	90	170	142	190	>= 40%	Activity [15]: Toxic
COc1cc(NC(C)CCCN)c2ncccc2c1 (centres undefined) [PRIMAQUINE]	–	–	–	–	–	–	–	–	–	–	–	–	–	–	IC50 [19]: 7.5 µM; IC50 [20]: 1.4 µM; IC50 [21]: 7.5 µM
COc1cc(C(=O)O)c2c(c1C)OC(=O)c1c(C)cc(O)c(C=O)c1O2 [PSOROMIC ACID]	35.2	183	> 100	3.6	71.4	123 (≈ 44 µg/mL)	> 64	inactive	31.6	> 200	> 200	29.2	31.6	>= 40%	–
COC(=O)/C(=C1/OC(=O)C(c2ccccc2)=C1O)c1ccccc1 [VULPINIC ACID]	20.5	> 200	> 100	15.5	> 140	–	> 64	Active	10.2	84	90	48.5	–	>= 40%	MIC [22]: 32 µM (≈ 10.3 µg/mL); Activity [23]: Toxic
